Measurements: ChEMBL document CHEMBL4130346, “New quinoline-arylamidine hybrids: Synthesis, DNA/RNA binding and antitumor activity” (Eur J Med Chem, 2017)
In brackets after ≈: the same amount, converted by molar mass. Activity calls are given as the source filed them. No cut-off for these calls is given here.

Legend:
[1] = Solubility of the compound in water; format: physicochemical
[2] = Chemical stability in aqueous solution after several weeks; format: physicochemical; conditions: buffer
In short: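 Aqueous compound solutions were monitored for several weeks by UV-Vis absorbance at 220-900 nm. Linearity with concentration was checked up to 3.5 × 10^-5 mol dm-3, and spectra were recorded at 25–90 °C with reproducibility checked on cooling to 25 °C.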

Calf thymus DNA [3] = test: Binding affinity to calf thymus DNA assessed as change in melting temperature at 0.1 compound to ds-polynucleotide ratio by spectrophotometric method; format: nucleic-acid assay; conditions: Bos taurus
In short: (§1)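 Thermal melting of ct-DNA (sonicated, filtered) or polyA-polyU in Na cacodylate buffer, I = 0.05 mol dm-3, pH 7.0, at given r = [compound]/[polynucleotide]; polynucleotide as phosphate concentration. Tm from maximum of first derivative, checked by tangent method. ΔTm = Tm(complex) − Tm(free nucleic acid), average of at least two measurements, error ±0.5 °C.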

Calf thymus DNA [4] = test: Binding affinity to calf thymus DNA assessed as change in melting temperature at 0.3 compound to ds-polynucleotide ratio by spectrophotometric method; format: nucleic-acid assay; conditions: Bos taurus; in short: as §1
Calf thymus DNA [5] = test: Binding affinity to calf thymus DNA assessed as change in melting temperature at 0.5 compound to ds-polynucleotide ratio by spectrophotometric method; format: nucleic-acid assay; conditions: Bos taurus; in short: as §1
[6] = Binding affinity to polyA-polyU (unknown origin) assessed as change in melting temperature at 0.1 compound to ds-polynucleotide ratio by spectrophotometric method; in short: as §1
[7] = Binding affinity to polyA-polyU (unknown origin) assessed as change in melting temperature at 0.3 compound to ds-polynucleotide ratio by spectrophotometric method; in short: as §1
[8] = Binding affinity to polyA-polyU (unknown origin) assessed as change in melting temperature at 0.5 compound to ds-polynucleotide ratio by spectrophotometric method; in short: as §1
[9] = Growth inhibition of MDCK1 cells after 72 hrs by MTT assay; design: species or system Canis lupus familiaris; conditions: dog
In short: (§2)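 Adherent cells (2x10^4 cells/cm3) attached overnight, then were exposed to compound for 72 h. Medium was replaced with 5 mg/cm3 MTT, formazan was dissolved in DMSO and absorbance read at 595 nm. Percent growth was taken relative to untreated control minus background. GI50 came from a variable-slope log-inhibitor fit, as mean ± SD of three independent experiments in triplicate.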

HeLa = test: Growth inhibition of human HeLa cells after 72 hrs by MTT assay; format: functional; in short: as §2
Caco-2 = test: Growth inhibition of human Caco2 cells after 72 hrs by MTT assay; format: functional; conditions: Caco-2, 72 h; in short: as §2
K562 [10] = test: Growth inhibition of human K562 cells after 72 hrs by MTT assay; format: functional; conditions: K562, 72 h
In short: (§3)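 Leukemia cells (1x10^5 cells/cm3) were exposed to compound for 72 h, then MTT (5 mg/cm3) was added for 4 h. Formazan was dissolved with 10% SDS in 0.01 mol dm-3 HCl and absorbance read at 595 nm. Percent growth was taken versus untreated control minus background. GI50 came from a variable-slope fit, as mean ± SD of three independent experiments in triplicate.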

Raji = test: Growth inhibition of human Raji cells after 72 hrs by MTT assay; format: functional; in short: as §3
K562 [11] = test: Cell cycle arrest in human K562 cells assessed as accumulation at G0-G1 phase at 10^-5 mol/dm'3 after 24 hrs by propidium iodide staining-based flow cytometric method; format: functional
K562 [12] = test: Cell cycle arrest in human K562 cells assessed as decrease in cell levels at S phase at 10^-5 mol/dm'3 after 24 hrs by propidium iodide staining-based flow cytometric method; format: functional
K562 [13] = test: Cell cycle arrest in human K562 cells assessed as decrease in cell levels at G2-M phase at 10^-5 mol/dm'3 after 24 hrs by propidium iodide staining-based flow cytometric method; format: functional
[14] = Solubility of the compound in DMSO; format: physicochemical
Calf thymus DNA [15] = test: Binding affinity to calf thymus DNA assessed as hypochromic effect by UV-vis spectrophotometric method; format: nucleic-acid assay; conditions: Bos taurus
In short: (§4)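 UV-Vis titration at room temperature in Na cacodylate buffer (I = 0.05 mol dm-3, pH 7.0). Portions of ct-DNA or polyA-polyU were added to a fixed compound concentration until saturation, with dilution correction. Polynucleotide was measured as phosphate. Ks and n were obtained by Scatchard analysis, together with the hypochromic change at the absorption maximum.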

[16] = Binding affinity to polyA-polyU (unknown origin) assessed as hypochromic effect by UV-vis spectrophotometric method; in short: as §4
[17] = Binding affinity to polyA-polyU (unknown origin) by UV-vis spectrophotometric method; in short: as §4
Calf thymus DNA [18] = test: Binding affinity to calf thymus DNA minor groove at 0.1, 0.3, 0.5, 0.7 compound to ds-polynucleotide ratio by CD-spectrophotometric method; format: nucleic-acid assay; conditions: Bos taurus
In short: (§5)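 Induced CD spectra were recorded in 1 cm quartz cuvettes in Na cacodylate buffer (I = 0.05 mol dm-3, pH 7.0) with ct-DNA or polyA-polyU. Compound was added at r = [compound]/[polynucleotide] = 0.1, 0.3, 0.5 and 0.7. The CD signal was followed as a function of r.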

Calf thymus DNA [19] = test: Disruption of calf thymus DNA helix at 0.1, 0.3, 0.5, 0.7 compound to ds-polynucleotide ratio by CD-spectrophotometric method; format: nucleic-acid assay; conditions: Bos taurus; in short: as §5
[20] = Binding affinity to polyA-polyU (unknown origin) major groove at 0.1, 0.3, 0.5, 0.7 compound to ds-polynucleotide ratio by CD-spectrophotometric method; in short: as §5
K562 [21] = test: Cell cycle arrest in human K562 cells assessed as accumulation at sub-G0 phase at 10^-5 mol/dm'3 after 24 hrs by propidium iodide staining-based flow cytometric method; format: functional
Calf thymus DNA [22] = test: Binding affinity to calf thymus DNA by UV-vis spectrophotometric method; format: nucleic-acid assay; conditions: Bos taurus; in short: as §4
[23] = Induction of polyA-polyU (unknown origin) intercalation at 0.1, 0.3, 0.5, 0.7 compound to ds-polynucleotide ratio by CD-spectrophotometric method; in short: as §5

| Structure (SMILES) | solubility [1] [µM] | Stability [2] | ΔTm (Calf thymus DNA [3]) [°C] | ΔTm (Calf thymus DNA [4]) [°C] | ΔTm (Calf thymus DNA [5]) [°C] | ΔTm [6] [°C] | ΔTm [7] [°C] | ΔTm [8] [°C] | GI50 (HeLa) [µM] | GI50 (Caco-2) [µM] | GI50 (K562 [10]) [µM] | GI50 (Raji) [µM] | solubility [14] [µM] | Activity (Calf thymus DNA [15]) [%] | Activity [16] | log Ks [17] | Activity (Calf thymus DNA [18]) | GI50 at 72 h [9] [µM] | Activity (K562 [12]) | Activity (K562 [13]) | further results |
| --- | --- | --- | --- | --- | --- | --- | --- | --- | --- | --- | --- | --- | --- | --- | --- | --- | --- | --- | --- | --- | --- |
| N#Cc1ccc(Oc2ccnc3cc(Cl)ccc23)cc1 | – | Stable | – | – | – | – | – | – | > 100 | > 100 | 86.7 | 91.4 | 1000 (≈ 281 µg/mL) | – | – | – | – | 88.5 | – | – | – |
| N#Cc1ccc2nc(-c3ccc(Oc4ccnc5cc(Cl)ccc45)cc3)[nH]c2c1 | – | Stable | – | – | – | – | – | – | > 100 | > 100 | > 100 | > 100 | 1000 (≈ 397 µg/mL) | – | – | – | Active | 93.1 | – | – | – |
| Cl.Cl.Cl.Clc1ccc2c(NCCOc3ccc(-c4nc5ccc(C6=NCCN6)cc5[nH]4)cc3)ccnc2c1 | 1000 | Stable | 5.75 | – | – | 4.62 | 5.16 | 8.86 to 33.5 | > 100 | 117 | 8.6 | 27.5 | – | 21.6 to 26 | 37.7% | 6.71 | Active | > 100 | Active | – | Activity (Calf thymus DNA [19]): Active; Activity [20]: Active; Activity (K562 [21]): Active |
| CC(C)CNC(=N)c1ccc2nc(-c3ccc(OCCNc4ccnc5cc(Cl)ccc45)cc3)[nH]c2c1.Cl.Cl.Cl | 1000 | Stable | 4.31 | 8.15 | 8.67 | 1.24 | 0.75 | – | > 100 | > 100 | 15.1 | 28.5 | – | 32.2 | 26% | 7.02 | Active | 94.1 | Active | Active | log Ks (Calf thymus DNA [22]): 6.51; Activity (Calf thymus DNA [19]): Active; Activity [20]: Active; Activity (K562 [21]): Active |
| Cl.Cl.Cl.N=C(N)c1ccc2nc(-c3ccc(Oc4ccnc5cc(Cl)ccc45)cc3)[nH]c2c1 | 1000 | Stable | 2.07 | 2.84 | 2.9 | 2.98 | 0.72 | 0.21 | > 100 | 82.9 | > 100 | 111 | – | 79.8 | 6.9% | 6.43 | Active | > 100 | – | – | log Ks (Calf thymus DNA [22]): 6.83; Activity [23]: Active |
| Cl.Cl.Cl.N=C(NC1CCCC1)c1ccc2nc(-c3ccc(OCCNc4ccnc5cc(Cl)ccc45)cc3)[nH]c2c1 | 1000 | Stable | 3.71 | 7.8 | 7.8 | 3.02 | 1.14 | 4.67 to 35.4 | > 100 | > 100 | 11.4 | 17.1 | – | 24.4 | 49.7% | 6.81 | Active | 99.2 | Active | – | log Ks (Calf thymus DNA [22]): 6.29; Activity (Calf thymus DNA [19]): Active; Activity [20]: Active |

Stronger by GI50 (HeLa), values ahead:

| solubility [1] [µM] | Stability [2] | ΔTm (Calf thymus DNA [3]) [°C] | ΔTm (Calf thymus DNA [4]) [°C] | ΔTm (Calf thymus DNA [5]) [°C] | ΔTm [6] [°C] | ΔTm [7] [°C] | ΔTm [8] [°C] | GI50 (HeLa) [µM] | GI50 (Caco-2) [µM] | GI50 (K562 [10]) [µM] | GI50 (Raji) [µM] | solubility [14] [µM] | Activity (Calf thymus DNA [15]) [%] | Activity [16] | log Ks [17] | Activity (Calf thymus DNA [18]) | Structure (SMILES) | GI50 at 72 h [9] [µM] | Activity (K562 [12]) | Activity (K562 [13]) | further results |
| --- | --- | --- | --- | --- | --- | --- | --- | --- | --- | --- | --- | --- | --- | --- | --- | --- | --- | --- | --- | --- | --- |
| 1000 | Stable | 1.91 | 1.97 | 1.85 | -0.71 | -0.8 | -0.44 | 52.3 | 71.9 | 16.9 | 25.5 | – | – | – | – | – | CC(C)CNC(=N)c1ccc(Oc2ccnc3cc(Cl)ccc23)cc1.Cl.Cl.Cl | 30.3 | Active | Active | Activity (K562 [11]): Active |
| – | Stable | – | – | – | – | – | – | 84.4 | 95.3 | 7.2 | 6.2 | 1000 (≈ 324 µg/mL) | 26.2 | inactive | inactive | – | N#Cc1ccc(OCCNc2ccnc3cc(Cl)ccc23)cc1 | > 100 | Active | Active | Activity (K562 [11]): Active |
| – | Stable | 3.96 | 2.58 | 2.6 | – | – | – | 56.6 | 28.3 | 7.8 | 5.2 | 1000 (≈ 440 µg/mL) | – | – | – | Active | N#Cc1ccc2nc(-c3ccc(OCCNc4ccnc5cc(Cl)ccc45)cc3)[nH]c2c1 | 22.1 | – | – | Activity (Calf thymus DNA [19]): Active |
| 1000 | Stable | 1.35 | 1.43 | 1.51 | 0.64 | 0.65 | 0.28 | 48.6 | 13.5 | 18.8 | 19.7 | – | – | – | – | – | Cl.Cl.Cl.N=C(NC1CCCC1)c1ccc(Oc2ccnc3cc(Cl)ccc23)cc1 | 35 | Active | Active | Activity (K562 [11]): Active |
| 1000 | Stable | 1.07 | 1.75 | 2.24 | -0.44 | 1.32 | 0.43 | 51.3 | 53.3 | 69 | 48.2 | – | 60 | 26.8% | 5.36 | Active | CC(C)NC(=N)c1ccc2nc(-c3ccc(Oc4ccnc5cc(Cl)ccc45)cc3)[nH]c2c1.Cl.Cl.Cl | 61.8 | – | – | log Ks (Calf thymus DNA [22]): 7.87; Activity [23]: Active |
